We go through 15 compounds from ChEMBL document CHEMBL2057074, “Design, synthesis and biological activity of 6-substituted carbamoyl benzimidazoles as new nonpeptidic angiotensin II AT₁ receptor antagonists” (Bioorg Med Chem, 2012).

Data set [1] addresses T1, Type-1 angiotensin II receptor (Homo sapiens, UniProt P30556).
T1 sequence (P30556 whole entry): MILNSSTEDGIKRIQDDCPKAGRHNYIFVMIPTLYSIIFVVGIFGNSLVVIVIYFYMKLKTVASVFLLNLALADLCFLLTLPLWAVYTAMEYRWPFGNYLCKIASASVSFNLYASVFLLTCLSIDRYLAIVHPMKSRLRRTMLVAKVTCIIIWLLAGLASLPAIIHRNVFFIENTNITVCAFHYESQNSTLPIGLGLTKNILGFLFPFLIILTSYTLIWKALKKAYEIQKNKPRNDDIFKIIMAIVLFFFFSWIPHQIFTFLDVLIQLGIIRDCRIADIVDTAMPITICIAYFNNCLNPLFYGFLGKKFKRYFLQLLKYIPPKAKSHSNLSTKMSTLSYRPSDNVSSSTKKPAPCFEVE
In words: Displacement of [125I]Sar1Ile8-Ang2 from angiotensin AT1 receptor after 180 mins by gamma counting.

The nature of data set [2]: Toxicity against Photobacterium phosphoreum expressing T3 mutation after 15 mins by Microtox assay. The data set is classed as organism-based. Put shortly: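 Microtox test with luminescent Photobacterium phosphoreum. Samples were incubated with bacteria for 15 min before reading inhibition of bacterial luminescence, testing up to the saturated concentration level. LC50 is the concentration in water inhibiting 50% of the test batch.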

The target in data set [3] is T2, Type-1 angiotensin II receptor (Oryctolagus cuniculus, UniProt P34976).
T2 sequence (P34976 whole entry): T1 sequence (P30556 whole entry) with I2M, V49A, I254V, I270V, R272H, R311K, T349S, A353V
In words: Antagonist activity at AT1 receptor in Japanese white rabbit thoracic aorta assessed as inhibition of […] contraction incubated 30 mins post KCl-induction for 1 hr. The format is functional, tissue-based. The conditions noted are these: read-out: pA2 (converted). An outline of the steps: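 Isolated rabbit aortic strips equilibrated 1 h with washes every 15 min. 67 mM KCl was given first to check tissue sensitivity and set the maximal contractile response. After a 30 min washout, test substances or their vehicles were added and contractile responses recorded.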

In data set [4] the test system is Rattus norvegicus. In words: Antihypertensive activity in non-fasted spontaneous hypertensive rat assessed as decrease in mean arterial blood pressure at 10 mg/kg, po by tail plethysmography relative to control. The data set is classed as functional, Artery. An outline of the steps:
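Male SHR aged 19–21 weeks, conscious and unanesthetised, six per group; controls got vehicle at 10 mL/kg. […] Blood pressure and heart rate measured by tail plethysmography after a warming period; data given as means SEM.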

Positions count from the first letter of the chain named. Values after ≈ are worked out from the molar mass of the structure shown.

In general, IC50 refers to the concentration that gives 50% inhibition. A lower IC50 goes with inhibition by little substance. What is called LC50 is the concentration lethal to half of the exposed cells or organisms.

For `CCCc1nc2c(C)cc(C(=O)NCCc3ccc(OC)cc3)cc2n1Cc1ccc(-c2ccccc2-c2nnn[nH]2)cc1`, in data set [1], the IC50 came to 22.5 nM. Also, in data set [2], the LC50 at 0.25 h is greater than 100 µg/mL.

As to `CCCc1nc2c(C)cc(C(=O)NCc3ccccc3)cc2n1Cc1ccc(-c2ccccc2-c2nnn[nH]2)cc1`, in data set [1], the IC50 was 410 nM. The same compound returned an LC50 at 0.25 h in data set [2] of 64 µg/mL (≈ 118 µM).

The compound `CCCc1nc2c(C)cc(C(=O)NCCc3ccccc3F)cc2n1Cc1ccc(-c2ccccc2-c2nnn[nH]2)cc1` yielded an IC50 in data set [1] of 37.6 nM. The same compound came in with an LC50 at 0.25 h in data set [2] of 17 µg/mL (≈ 29.6 µM).

Turning to `CCCc1nc2c(C)cc(C(=O)NCCc3ccccc3)cc2n1Cc1ccc(-c2ccccc2-c2nnn[nH]2)cc1`, the Kb in data set [3] was 4.79 nM. This compound also gave an IC50 in data set [1] of 1.3 nM. The compound also returned an LC50 at 0.25 h in data set [2] greater than 100 µg/mL.

As for `CCCCc1nc(Cl)c(CO)n1Cc1ccc(-c2ccccc2-c2nn[nH]n2)cc1` [LOSARTAN], in data set [2], the median lethal concentration (LC50) at 0.25 h came out at 331 µg/mL (≈ 783 µM).

On to `CCCc1nc2c(C)cc(C(=O)NCCc3ccc(OC)c(OC)c3)cc2n1Cc1ccc(-c2ccccc2-c2nnn[nH]2)cc1`, for which the Kb in data set [3] is 1.82 nM. In data set [1], this compound registered an IC50 of 3.7 nM. The compound also registered an LC50 at 0.25 h in data set [2] greater than 100 µg/mL.

In data set [2], `CCCc1nc2c(C)cc(-c3nc4ccccc4n3C)cc2n1Cc1ccc(-c2ccccc2C(=O)O)cc1` displayed an LC50 at 0.25 h of 100 µg/mL (≈ 194 µM).

Regarding `CCCc1nc2c(C)cc(C(=O)NCc3ccc(OC)c(OC)c3)cc2n1Cc1ccc(-c2ccccc2-c2nnn[nH]2)cc1`, the concentration for half-maximal inhibition (IC50) in data set [1] turned out to be 96.8 nM. The same compound yielded an LC50 at 0.25 h in data set [2] greater than 100 µg/mL.

Turning to `CCCc1nc2c(C)cc(C(=O)NCCc3ccc(F)cc3)cc2n1Cc1ccc(-c2ccccc2-c2nnn[nH]2)cc1`, the concentration for half-maximal inhibition (IC50) in data set [1] was 209 nM. The 50% lethal concentration (LC50) at 0.25 h in data set [2] came out at 60 µg/mL (≈ 105 µM).

Turning to `CCCc1nc2c(C)cc(C(=O)NCC(C)c3ccccc3)cc2n1Cc1ccc(-c2ccccc2-c2nnn[nH]2)cc1` (stereo not drawn), the Activity in data set [4] is given as greater than 30 mmHg. Also, the Kb in data set [3] was 1.7 nM. The half-maximal inhibitory concentration (IC50) in data set [1] was 0.9 nM. The 50% lethal concentration (LC50) at 0.25 h in data set [2] was greater than 100 µg/mL.

Compound `CCCc1nc2c(C)cc(C(=O)NCc3ccc(OC)cc3)cc2n1Cc1ccc(-c2ccccc2-c2nnn[nH]2)cc1` returned an IC50 in data set [1] of 119 nM. In addition, the LC50 at 0.25 h in data set [2] was greater than 100 µg/mL.

Consider `CCCc1nc2c(C)cc(C(=O)NCCc3cc(OC)ccc3OC)cc2n1Cc1ccc(-c2ccccc2-c2nnn[nH]2)cc1`, for which, in data set [1], the half-inhibitory concentration (IC50) turned out to be 78 nM. This compound displayed a median lethal concentration (LC50) at 0.25 h in data set [2] greater than 100 µg/mL.

For `CCCc1nc2c(C)cc(C(=O)NCCc3cccc(OC)c3)cc2n1Cc1ccc(-c2ccccc2-c2nnn[nH]2)cc1`, in data set [3], the Kb is 14.8 nM. In data set [1], this compound had a 50% inhibitory concentration (IC50) of 2.6 nM. Besides, in data set [2], the LC50 at 0.25 h was greater than 100 µg/mL.

On to `CCCc1nc2c(C)cc(C(=O)NCc3ccccc3OC)cc2n1Cc1ccc(-c2ccccc2-c2nnn[nH]2)cc1`, for which the IC50 in data set [1] turned out to be 19.7 nM. In addition, the 50% lethal concentration (LC50) at 0.25 h in data set [2] turned out to be 66 µg/mL (≈ 115 µM).

`CCCc1nc2c(C)cc(C(=O)NCc3cccc(OC)c3)cc2n1Cc1ccc(-c2ccccc2-c2nnn[nH]2)cc1` gave an IC50 in data set [1] of 78.3 nM. In data set [2], this compound came in with an LC50 at 0.25 h greater than 100 µg/mL.
